Test results from ChEMBL document CHEMBL1122366, “Potential antiatherosclerotic agents. 3. Substituted benzoic and non benzoic acid analogues of cetaben” (1983).
Several values for one entry are separate records, joined by “and”; a condition that tells them apart may be missing. Identical values can stand only once.

Assays:
Rattus norvegicus [1] = assay: In vivo triglyceride lowering activity dosed at 0.10 % of the diet.; assay type: functional
Summary of the method: (§1)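 Normal rats were dosed in the diet. Serum sterol and triglyceride levels were measured and expressed as the mean percent of control values. Significance versus control was reported at p < 0.05, 0.01 and 0.001.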

[2] = target: T1, Sterol O-acyltransferase 1 (Rattus norvegicus) (UniProt O70536); assay: In vitro inhibition of acyl coenzyme A:cholesterol acyltransferase; design: concentration or dose not given beside the values; settings: concentration not given here
T1 sequence (whole entry): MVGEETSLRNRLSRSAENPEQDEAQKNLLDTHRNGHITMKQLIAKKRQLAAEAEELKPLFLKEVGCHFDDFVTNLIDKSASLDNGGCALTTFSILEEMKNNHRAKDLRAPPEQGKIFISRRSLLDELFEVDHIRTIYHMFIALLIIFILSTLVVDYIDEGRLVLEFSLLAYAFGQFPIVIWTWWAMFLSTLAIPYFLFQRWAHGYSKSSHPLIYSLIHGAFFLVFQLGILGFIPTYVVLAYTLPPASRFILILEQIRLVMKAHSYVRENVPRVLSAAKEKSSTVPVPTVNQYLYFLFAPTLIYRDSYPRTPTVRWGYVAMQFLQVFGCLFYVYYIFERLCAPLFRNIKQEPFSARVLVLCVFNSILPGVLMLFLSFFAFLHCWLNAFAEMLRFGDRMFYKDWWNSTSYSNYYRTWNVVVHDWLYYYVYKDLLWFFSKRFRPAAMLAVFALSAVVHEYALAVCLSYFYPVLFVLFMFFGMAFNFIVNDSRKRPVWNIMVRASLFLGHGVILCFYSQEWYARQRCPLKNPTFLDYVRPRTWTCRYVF
Summary of the method: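 Enzyme fatty acyl-CoA:cholesterol acyltransferase (ACAT), assayed in vitro at a single drug concentration of 5.2 μg/mL. The value is the mean percent inhibition of enzyme activity.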

Rattus norvegicus [3] = assay: In vivo sterol lowering activity at dose of 0.10 % of the diet; assay type: functional; summary of the method: as §1
Rattus norvegicus [4] = assay: In vivo sterol lowering activity when dosed as 0.03 % of the diet; assay type: functional; summary of the method: as §1

Structure (SMILES)	serum triglyceride, percent of control (Rattus norvegicus [1])	inhibition [2]	serum sterol level, percent of control (Rattus norvegicus [3])	serum sterol level, percent of control (Rattus norvegicus [4])	Diet (Rattus norvegicus [1])
CCCCCCCCCCCCCCCCNc1ccc(C(=O)OC)c(F)c1	79%	< 23%	99%	–	–
CCCCCCCCCCCCCCCCN(C(=O)C(F)(F)F)c1ccc(C(=O)NO)cc1	91%	0%	96%	–	–
CCCCCCCCCCCCCCCCNc1ccc(/C=N\N=C(\N)NCc2ccccc2)cc1	<49%	0%	94%	–	–
CCCCCCCCCCCCCCCCNc1ccc(C(C#N)O[Si](C)(C)C)cc1 (configuration not stated)	<36%	0%	82%	–	–
CCCCCCCCCCCCCCCCN(C(=O)C(F)(F)F)c1ccc(C(=O)NNC(C)=O)cc1	<61%	< 50%	<81%	–	–
CCCCCCCCCCCCCCCCN(CCCCCCCCCCCCCCCC)c1ccc(CCC(=O)OCC)cc1	84%	28%	94%	–	–
CCCCCCCCCCCCCCCCNc1cc(C(=O)OC)cc(C(=O)OC)c1	86%	6%	108%	–	–
CCCCCCCCCCCCCCCCNc1ccc(C(=O)OCC(O)COC)cc1 (configuration not stated)	<65%	0%	<77%	–	–
CCCCCCCCCCCCCCCCNc1ccc(C(=O)OCC2COC(c3ccccc3)O2)cc1 (configuration not stated)	<50%	–	84%	–	–
CCCCCCCCCCCCCCCCNc1ccc(C(=O)N2CCCCC2)cc1	<61%	< 55%	83%	–	–
CCCCCCCCCCCCCCCCN(C(C)=O)c1ccc(CO)cc1	105%	< 22%	99%	–	–
CCCCCCCCCCCCCCCCNc1ccc(C(=O)O)c(O)c1	<57%	49%	108%	–	–
CCCCCCCCCCCCCCCCNc1ccc(C#N)cc1	–	8% and < 30%	–	–	–
CCCCCCCCCCCCCCCCN(C)c1ccc(C(=O)OCC(O)CO)cc1 (configuration not stated)	93%	0%	99%	–	–
CCCCCCCCCCCCCCCCN(C(=O)C(F)(F)F)c1ccc(C(=O)N2CCCCCC2)cc1	<66%	< 75%	95%	–	–
CCCCCCCCCCCCCCCCNc1ccc(C(=O)OC)c(C)c1	<60%	0%	99%	–	–
CCCCCCCCCCCCCCCCNc1ccc(C(=O)OCC)cc1F	74%	5%	105%	–	–
CCCCCCCCCCCCCCCCN(C(=O)C(F)(F)F)c1ccc(C(=O)N2CCCCC2)cc1	<68%	< 68%	92%	–	–
CCCCCCCCCCCCCCCCNc1ccc(C#N)cc1.Cl	88%	–	100%	–	–
CCCCCCCCCCCCCCCCNc1ccc(C(=O)OCC2COC(C)(C)O2)cc1 (configuration not stated)	<68%	0%	86%	–	–
CCCCCCCCCCCCCCCCN(CCCCCCCCCCCCCCCC)c1ccc(CCCC(=O)OCC)cc1	90%	18%	103%	–	–
CCCCCCCCCCCCCCCCNc1ccc(C(=O)Oc2ccc(C(=O)OC(C)(C)C)cc2)cc1	<67%	–	103%	–	–
CCCCCCCCCCCCCCCCNc1ncc(C(=O)OCC)cn1	–	13%	–	–	–
CCCCCCCCCCCCCCCCNc1ccc(C(=O)N(C)C)cc1	89%	48%	93%	–	–
CCCCCCCCCCCCCCCCNc1ccc(CCCC(=O)OCC)cc1	76%	0%	99%	–	–
CCCCCCCCCCCCCCCCNc1ccc(C(C)O)cc1 (configuration not stated)	93%	< 33%	93%	–	–
CCCCCCCCCCCCCCCCNc1ccc(C(=O)OCC(O)CO)cc1 (configuration not stated)	–	0%	–	–	–

Structure (SMILES)	serum triglyceride, percent of control (Rattus norvegicus [1])	inhibition [2]	serum sterol level, percent of control (Rattus norvegicus [3])	serum sterol level, percent of control (Rattus norvegicus [4])	Diet (Rattus norvegicus [1])
CCCCCCCCCCCCCCCCN(C(=O)C(F)(F)F)c1ccc(C(=O)C(C(=O)OCC)C(=O)OC(C)(C)C)cc1 (configuration not stated)	<64%	< 49%	90%	–	–
CCCCCCCCCCCCCCCCNc1ccc(C(=O)OCC(COC(=O)c2ccc(NCCCCCCCCCCCCCCCC)cc2)OC(C)=O)cc1	<63%	2%	89%	–	–
CCCCCCCCCCCCCCCCNc1ccc(C(=O)NC(C)C(=O)O)cc1 (configuration not stated)	132%	45%	102%	–	–
CCCCCCCCCCCCCCCCN(C(C)=O)c1ccc(C(=O)OCC(COC(C)=O)OC(C)=O)cc1 (configuration not stated)	111%	12%	101%	–	–
CCCCCCCCCCCCCCCCN(C(C)=O)c1ccc(C(=O)OCC(O)COC(C)=O)cc1 (configuration not stated)	113%	4%	97%	–	–
CCCCCCCCCCCCCCCCN(C(=O)C(F)(F)F)c1ccc(C(=O)Nc2ccc(C(=O)OCC)cc2)cc1	<69%	< 25%	95%	–	–
CCCCCCCCCCCCCCCCNc1ccc(CO)cc1.Cl	100%	–	99%	–	–
CCCCCCCCCCCCCCCCNc1ccc(SCC(=O)OCC)cc1	126%	13%	99%	–	–
CCCCCCCCCCCCCCCCNc1csc(C#N)c1	99%	< 41%	92%	–	–
CCCCCCCCCCCCCCCCN(CC)c1ccc(C(=O)O)cc1	–	< 72%	–	–	–
CCCCCCCCCCCCCCCCN(C(C)=O)c1ccc(C(=O)OCC(O)CO)cc1 (configuration not stated)	110%	0%	106%	–	–
CCCCCCCCCCCCCCCCNc1ccc(C(=O)OC)cn1	–	–	114%	108%	–
CCCCCCCCCCCCCCNc1ccc(C(=O)OCC(O)CO)cc1 (configuration not stated)	<47%	27%	<80%	–	–
CCCCCCCCCCCCCCCCNc1ccc(C(=O)OCC)c(F)c1	<68%	–	90%	–	–
CCCCCCCCCCCCCCCCNc1ccc(-c2nn[nH]n2)cc1	91%	78%	89%	–	–
CCCCCCCCCCCCCCCCNc1ccc(C(=O)OC/C=C/COC(=O)c2ccc(NCCCCCCCCCCCCCCCC)cc2)cc1	–	10%	91%	–	–
CCCCCCCCCCCCCCCCNc1ccc(C(=O)CC(=O)OC)cc1	<47%	< 43%	<84%	–	–
CCCCCCCCCCCCCCCCNc1ccc(C(O)C(N)=O)cc1 (configuration not stated)	57%	34%	94%	–	–
CCCCCCCCCCCCCCCCNc1ccc(C(=O)NS(=O)(=O)c2ccc(C)cc2)cc1	–	< 77%	–	–	–
CCCCCCCCCCCCCCCCNc1ccc(C(=O)OC2CCCCCC2)cc1	84%	0%	<87%	–	–
CCCCCCCCCCCCCCCCNc1csc(C(=O)OCC)c1	–	< 24%	112%	–	–
CCCCCCCCCCCCCCCCNc1ccc(CO)cc1	–	10% and 16%	–	–	–
CCCCCCCCCCCCCCCCNc1ccc(C(=O)OCC(COC(C)=O)OC(C)=O)cc1 (configuration not stated)	<40%	22%	<66%	–	–
CCCCCCCCCCCCCCCCNc1ccc(C(=O)OCC(O)COCC)cc1 (configuration not stated)	<47%	9%	<68%	–	–
CCCCCCCCCCCCCCCCNc1ccc(C(=O)OCC(COC(=O)CCCCCCCCCCCCCCC)OC(=O)CCCCCCCCCCCCCCC)cc1 (configuration not stated)	75%	4%	<80%	–	–
CCCCCCCCCCCCCCCCN(C(=O)CCCCCCCCCCCCCCC)c1ccc(C(=O)OCC(O)CO)cc1 (configuration not stated)	72%	14%	99%	–	–
CCCCCCCCCCCCCCCCNc1ccc(C(=O)Oc2cccnc2)cc1	–	< 22%	93%	–	92%
